According to ChEMBL document CHEMBL4619773, “Chemoreactive-Inspired Discovery of Influenza A Virus Dual Inhibitor to Block Hemagglutinin-Mediated Adsorption and Membrane Fusion” (J Med Chem, 2020):
Calls of active or inactive are those of the source. No cut-off for these calls is given here.

Columns and labels:
[1] = Toxicity in Kunming mouse assessed as effect on ALT level at 5 to 10 mg/kg/day, po for 7 days; format: organism-based; conditions: in vivo, 168 h
Summary of the method: (§1)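 Male Kunming mice (20–25 g) received compound orally at 5 or 10 mg/kg/day, suspended in 0.5% sodium carboxymethyl cellulose, once daily for 7 days; controls received vehicle. Serum was collected under isoflurane 24 h after the last dose. AST, ALT, CR, BUN, LDH, CK and CK-MB were measured with commercial kits.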

[2] = Toxicity in Kunming mouse assessed as effect on LDH level at 5 to 10 mg/kg/day, po for 7 days; format: organism-based; conditions: in vivo, 168 h; summary of the method: as §1
[3] = Cumulative drug excretion in mouse feces at 0.5 mg/kg, iv administered as single dose measured after 72 hrs; format: ADME, organism-based; conditions: faeces, read-out: Drug excretion
Summary of the method: (§2)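 Single oral (gavage, 0.5% CMC-Na) or iv (tail vein, PEG400) dosing was given to male Kunming mice or Sprague Dawley rats held in metabolic cages. Urine and feces were collected at intervals to 72 h. Feces were dried, ground and homogenized in water (1:9 w/v). Samples were precipitated with acetonitrile containing internal standard and analysed by LC-MS/MS.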

Influenza A virus [4] = assay: Antiviral activity against Influenza A virus (A/Puerto Rico/8/1934(H1N1)) infected in MDCK cells by HA assay; format: functional, organism-based
Summary of the method: (§3)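 MDCK cells were infected at high moi (≈3.0 PFU/cell). Virus-containing supernatants were serially diluted 2-fold and mixed with an equal volume of 1% chicken red blood cells. After 60 min at 4 °C, wells were scored for button sedimentation versus opaque agglutination to give titers.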

[5] = Metabolic stability in rat liver microsomes at 2 uM after 60 mins; format: ADME, Microsome; conditions: read-out: Stability
Summary of the method: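 Mouse, rat or human liver microsomes (final 0.5 mg/mL protein) were preincubated with an NADPH-regenerating system in 50 mM Tris-HCl pH 7.4 at 37 °C for 5 min. Compound was added at 2 µM final and incubated at 37 °C; NADPH-free incubations served as controls. Reactions were quenched with acetonitrile plus internal standard at 60 min. Percent remaining was measured by LC-MS/MS (n=3).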

Influenza A virus [6] = assay: Antiviral activity against Influenza A virus (A/California/04/2009(H1N1)) infected in MDCK cells incubated for 3 days by crystal violet staining based plaque assay; format: functional, organism-based; conditions: 72 h
Summary of the method: (§4)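 Confluent MDCK monolayers were exposed to 10-fold serial virus dilutions for 1 h at 37 °C, then washed. The overlay was DMEM with 1.5% agarose, 0.02% DEAE-dextran and 1 µg/ml TPCK-trypsin. After 3 days at 37 °C in 5% CO2, cells were fixed with 0.05% glutaraldehyde, stained with 1% crystal violet in 20% ethanol, and plaques were counted.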

Influenza A virus [7] = assay: Antiviral activity against Influenza A virus (A/Aichi/2/1968(H3N2)) infected in MDCK cells incubated for 3 days by crystal violet staining based plaque assay; format: functional, organism-based; conditions: 72 h; summary of the method: as §4
Influenza A virus [8] = assay: Antiviral activity against Influenza A virus (A/Puerto Rico/8/1934(H1N1)) infected in Kunming mouse assessed as improvement in body weight at 5 to 10 mg/kg/day, po starting 4 hrs after viral challenge and continued for 7 days and measured up to day 14 by plaque assay; format: functional, organism-based
Summary of the method: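 Groups of 10 female Kunming mice were infected intranasally with PR8 (1000 PFU/mouse) on day 0 and dosed once daily for seven days. Weight and clinical signs were recorded daily. Mice losing more than 25% of pre-infection weight were scored dead and euthanized; survivors were killed on day 14.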

Influenza A virus [9] = assay: Antiviral activity against Influenza A virus (A/Puerto Rico/8/1934(H1N1)) infected in MDCK cells pre-incubated for 1 hr before assay and incubated for 3 days by crystal violet staining based plaque assay; format: functional, organism-based; summary of the method: as §4
[10] = Tmax in mouse at 5 mg/kg, po administered as single dose; format: ADME, organism-based; conditions: in vivo
Summary of the method: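 Male Kunming mice (20–25 g) and male SD rats (180–220 g) were fasted 12 h before dosing. Compound was suspended in 0.5% CMC-Na and given by gavage (5 mg/kg mice, 3.5 mg/kg rats), or dissolved in PEG400 and given iv via tail vein (0.5 mg/kg mice, 0.35 mg/kg rats). Plasma was sampled from 5 min to 24 h and analysed by LC-MS/MS (n=3). F = AUCoral/AUCiv.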

[11] = Cumulative drug excretion in mouse feces at 5 mg/kg, po administered as single dose measured after 72 hrs; format: ADME, organism-based; conditions: faeces, read-out: Drug excretion; summary of the method: as §2
Influenza A virus [12] = assay: Antiviral activity against Influenza A virus (A/Puerto Rico/8/1934(H1N1)) infected in MDCK cells assessed as decrease in viral titers at 50 ug/ml pre-treated with virus before infection and measured 24 hrs post infection by HA assay; format: functional, organism-based; summary of the method: as §3
Influenza A virus [13] = assay: Antiviral activity against Influenza A virus (A/Puerto Rico/8/1934(H1N1)) infected in human A549 cells assessed as reduction in endocytosis and nuclear import of viral RNP by measuring green fluorescence of NP protein in both cytoplasm and nucleus at 25 ug/ml during early infection stage (0 to 2 hrs post infection) by indirect immunofluorescence assay; format: functional, organism-based
Summary of the method: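 PR8 virus was pretreated with or without 25 µg/ml compound for 1 h at 37 °C before infection. After adsorption, compound- or DMSO-containing medium was added. At 2 h p.i. cells were fixed (4% PFA), permeabilized (0.5% Triton X-100) and blocked (2% BSA). They were stained with anti-NP antibody, FITC secondary antibody and DAPI, then imaged by confocal microscopy.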

[14] = AUC (0 to t) in rat at 3.5 mg/kg , po administered as single dose; format: ADME, organism-based; conditions: in vivo
Summary of the method: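 Male Kunming mice (20-25 g) and male Sprague Dawley rats (180-220 g) were fasted 12 h before dosing. Oral dosing was by gavage as a suspension in 0.5% sodium carboxymethyl cellulose; iv dosing was via tail vein in PEG400. Serial plasma samples were taken to 24 h, protein-precipitated with acetonitrile plus N-CH3 internal standard, and quantified by LC-MS/MS (n=3). Bioavailability = AUCoral/AUCiv.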

[15] = target: Hemagglutinin (Influenza A virus (A/Puerto Rico/8/1934(H1N1))) (UniProt P03452); assay: Inhibition of Influenza A virus (A/Puerto Rico/8/1934(H1N1)) Hemagglutinin expressed in African green monkey Vero cells assessed as reduction in virus-induced syncytium formation at 50 ug/ml pre-treated with trypsin followed by compound addition for 15 mins and measured after 2 hrs at pH 5 by HA syncytium assay; format: cell-based
Summary of the method: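 Vero cells were transfected with PR8 HA plasmid (2 µg per well). At 16 h post-transfection, HA was cleaved with 5 µg/mL TPCK-trypsin for 15 min at 37 °C. Cells were pre-incubated with compound for 15 min at 37 °C, then exposed to pH 5.0 buffer containing compound for 10 min at 37 °C. After rinsing, cells were kept in 10% FBS medium for 2 h, stained, and syncytia imaged.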

[16] = Toxicity in Kunming mouse assessed as effect on blood urea nitrogen level at 5 to 10 mg/kg/day, po for 7 days; format: organism-based; conditions: in vivo, 168 h; summary of the method: as §1
Influenza A virus H3N2 = assay: Antiviral activity against Influenza A virus H3N2 (A/swine/Minnesota/02719/2009) infected in MDCK cells incubated for 3 days by crystal violet staining based plaque assay; format: functional, organism-based; conditions: 72 h; summary of the method: as §4
Influenza A virus [17] = assay: Antiviral activity against Influenza A virus (A/Puerto Rico/8/1934(H1N1)) infected in Kunming mouse assessed as decrease in lung TNFalpha level at 20 to 40 ug/day dosed intranasally starting 4 hrs after viral challenge and continued for 4 days by ELISA; format: functional, organism-based
Summary of the method: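 Four-week-old female Kunming mice received PR8 intranasally (500 PFU/mouse in 40 µL PBS) and were then dosed once daily orally or intranasally. Lungs were collected on day 4, and TNF-α and IL-6 in lung tissue were measured by ELISA.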

Sequence of Hemagglutinin (Influenza A virus (A/Puerto Rico/8/1934(H1N1))) (P03452 whole entry): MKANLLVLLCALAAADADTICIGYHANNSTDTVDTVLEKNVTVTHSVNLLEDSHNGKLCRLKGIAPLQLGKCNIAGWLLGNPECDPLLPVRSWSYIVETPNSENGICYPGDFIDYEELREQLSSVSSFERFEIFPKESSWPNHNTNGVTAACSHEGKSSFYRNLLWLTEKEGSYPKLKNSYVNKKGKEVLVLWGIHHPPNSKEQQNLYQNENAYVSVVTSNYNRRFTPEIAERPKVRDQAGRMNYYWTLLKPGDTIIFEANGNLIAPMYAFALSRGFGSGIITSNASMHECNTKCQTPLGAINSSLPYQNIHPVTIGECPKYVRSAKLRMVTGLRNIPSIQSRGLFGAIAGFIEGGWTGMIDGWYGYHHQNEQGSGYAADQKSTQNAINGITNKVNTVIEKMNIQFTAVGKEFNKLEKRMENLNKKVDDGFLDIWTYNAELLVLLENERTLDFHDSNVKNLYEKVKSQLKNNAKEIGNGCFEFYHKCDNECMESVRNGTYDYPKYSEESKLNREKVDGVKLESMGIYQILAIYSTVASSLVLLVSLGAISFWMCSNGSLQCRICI

Question: With `CC(=O)c1cc(C)c(O)c(Cc2[nH]c3ccccc3c2Cc2c(O)c(C)cc(C(C)=O)c2O)c1O` as the compound, how does the Activity [1] read?
Answer: Non-Toxic

Question: What about the Activity [2] of the same compound?
Answer: Non-Toxic

Question: What about the dose excreted at 72 h [3] of the same compound?
Answer: 29.1%

Question: What about the Activity (Influenza A virus [4]) of the same compound?
Answer: Dose-dependent effect

Question: What about the remaining at 1 h, 2 µM [5] of the same compound?
Answer: 36.6%

Question: And the IC50 (Influenza A virus [6])?
Answer: < 13 µg/mL

Question: And the IC50 (Influenza A virus [7])?
Answer: < 13 µg/mL

Question: What about the Activity (Influenza A virus [8]) of the same compound?
Answer: Active

Question: What about the Activity (Influenza A virus [9]) of the same compound?
Answer: Dose-dependent effect

Question: And the Tmax [10]?
Answer: 4 h

Question: What about the dose excreted at 72 h [11] of the same compound?
Answer: 38.4%

Question: What about the Activity (Influenza A virus [12]) of the same compound?
Answer: Active

Question: What about the Activity (Influenza A virus [13]) of the same compound?
Answer: Active

Question: And the AUC(0-t) [14]?
Answer: 1360 ng·h/mL

Question: And the inhibition [15]?
Answer: Active

Question: And the Activity [16]?
Answer: Non-Toxic

Question: What about the IC50 (Influenza A virus H3N2) of the same compound?
Answer: < 13 µg/mL

Question: And the Activity (Influenza A virus [17])?
Answer: Active
